# IDH1 mut inh – IDH1 R132H (human) inhibition | inhibition, % at 10 µM | O75874 | 0.18% of 70,000 active | IDH1 R132H reductase, diaphorase/resazurin fluorescence, 60 min | AID 624101; in the data active = inhibition above about 34%; inconclusive = no clear call, values can overlap the other calls; inactive = below about 11%;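 also: 0% = DMSO and 100% = no enzyme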
# Target sequence (O75874 whole entry R132H): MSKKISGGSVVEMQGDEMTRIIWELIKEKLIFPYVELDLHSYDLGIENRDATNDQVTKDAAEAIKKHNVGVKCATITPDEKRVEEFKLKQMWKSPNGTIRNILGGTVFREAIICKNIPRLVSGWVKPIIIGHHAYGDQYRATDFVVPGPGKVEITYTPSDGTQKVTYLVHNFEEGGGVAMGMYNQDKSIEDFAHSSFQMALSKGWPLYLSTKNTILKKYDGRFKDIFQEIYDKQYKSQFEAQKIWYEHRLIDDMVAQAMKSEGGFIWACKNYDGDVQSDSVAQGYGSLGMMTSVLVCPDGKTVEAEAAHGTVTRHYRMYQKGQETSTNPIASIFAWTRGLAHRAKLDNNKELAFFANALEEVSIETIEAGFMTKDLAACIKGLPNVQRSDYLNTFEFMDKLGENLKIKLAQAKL
# Pf Dd2 inh – P. falciparum Dd2 growth inhibition | SYBR Green, 72 h; hits give low values | activity change, % at 10 µM | 2.3% of 94,000 active | AID 1159554; in the data active = activity change below about -80%; inconclusive = no clear call, values can overlap the other calls
# T cruzi growth-1 – inhibitors of T. cruzi proliferation | T. cruzi beta-gal in NIH3T3, GalScreen luminescence, 90 h | inhibition, % at 8.34 µM | 5.9% of 77,000 active | AID 624255;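 active = mean inhibition above about 93%, with at least 55% of replicates each passing it, limit read from the data, passing the limit was not always enough; inconclusive = only one of those two conditions holds; inactive = neither condition holds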
# KDM4C inh – inhibitors of human demethylase GASC-1 KDM4C; Q9H3R0; 0.15% of 96,000 active; inhibition, % at 12.5 µM; GST-KDM4C 2-372, H3K9me3 peptide, LANCE TR-FRET;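 active = mean replicate inhibition above about 25%, with at least 55% of replicates also reaching it, limit read from the data, passing the limit was not always enough; inconclusive = only one of those two conditions met; inactive = neither condition met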
#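 System – N-terminal GST-fused human GASC-1 (KDM4C) fragment, residues 2-372 · Input – enzyme final amount 10 nM · Technique – LANCE TR-FRET, Eu antibody, ULight-streptavidin, EDTA, ex 340 nm, em 618/671 nm · Medium – HEPES buffer, pH 7.5, plus ascorbate · Incubation – enzyme reaction 30 min, then detection 60 min, both room temperature · Reagent – H3K9me3 peptide with Fe(II)/2OG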
# T cruzi growth-2 – blocks T. cruzi growth in NIH3T3 host cells; shares compounds with T cruzi growth-1; T. cruzi beta-gal in NIH3T3, GalScreen luminescence, 90 h; 72% of 5,600 active; inhibition, % at 8.35 µM; AID 651739;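 active = mean replicate inhibition above about 95% and at least 55% of replicates individually reaching it, limit read from the data; inconclusive = only one of the two criteria is met; inactive = neither criterion is met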
# T cruzi growth-3 – blocks T. cruzi growth in NIH3T3 host cells; AID 651740; T. cruzi beta-gal in NIH3T3, GalScreen luminescence, 90 h; shares compounds with T cruzi growth-1; 21% of 5,600 active; inhibition, % at 2.09 µM;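 active = mean inhibition above about 95%, with at least 55% of replicates also reaching it, limit read from the data; inconclusive = meets just one of the two conditions; inactive = meets neither condition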;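 also: plate controls were neutral control median for no effect and positive control median for full effect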
# 3T3 cytotox – kills mouse NIH/3T3 fibroblasts | shares compounds with T cruzi growth-1 | NIH/3T3 viability, CellTiter-Glo ATP luminescence, 90 h | cytotoxicity (signal decrease), % at 8.35 µM | 14% of 5,600 active | AID 651742;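 active = mean signal decrease across replicates above about 35% based on untreated-well scatter, with enough replicates individually passing, limit read from the data; inconclusive = no rule stated though some were filed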;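 also: 0% = median of neutral control wells and 100% = median of positive control wells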
# 3T3 cytotox 2 – NIH/3T3 (mouse) viability loss. AID 651744. shares compounds with T cruzi growth-1. inhibition, % at 24.9 µM. 56% of 5,600 active. NIH/3T3 viability, CellTiter-Glo ATP luminescence, 90 h;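 active = mean loss of cell viability signal at or above a set limit, and enough replicates individually reaching it; inconclusive = meets only the mean limit or only the replicate share; inactive = meets neither condition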;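 also: 0% = median of neutral control wells and 100% = median of positive control wells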
# * hit, by the source's call; u = inconclusive; x = not tested or not shown; ! = not confirmed by another sample. Sampled rows, rich in hits. Any-hit rate of the full collection: about 5.8%.
SMILES,IDH1 mut inh,Pf Dd2 inh,T cruzi growth-1,KDM4C inh,T cruzi growth-2,T cruzi growth-3,3T3 cytotox,3T3 cytotox 2
COc1ccc(-c2ccc3c(c2)O[C@@H](CN(C)C(=O)c2ccccc2F)[C@H](C)CN([C@H](C)CO)S3(=O)=O)cc1,0,-74,114*,-3,105*,67,40*,70*
COc1ccc(NC(=O)N(C)C[C@H]2OCCCC[C@@H](C)Oc3ccc(NS(=O)(=O)c4ccc(Cl)cc4)cc3C(=O)N([C@H](C)CO)C[C@H]2C)cc1,x,34,49,10,x,x,x,x
C[C@H]1CN([C@@H](C)CO)C(=O)c2cc(NC(=O)Nc3ccc(F)cc3)ccc2O[C@H]1CN(C)Cc1ccc(-c2ccccc2)cc1,0,-5,98*,-2,102*,103*,32,103*
CC(C)CC#Cc1ccc2c(c1)O[C@H](CN(C)C(=O)Nc1ccccc1)[C@@H](C)CN([C@H](C)CO)S2(=O)=O,0,-47,117*!,1,107*,32,-14,u
CC=Cc1ccc2n(c1=O)C[C@@H]1[C@@H](CO)[C@H](C(=O)NCc3ccncc3)N(Cc3ccncc3)[C@H]21 (mixture of isomers),x,12,24,7,x,x,x,x
O=C(C[C@H]1CC[C@@H]2[C@H](COC[C@H](O)CN2C(=O)Nc2ccc(Cl)c(Cl)c2)O1)NCc1ccc(Cl)cc1,x,-2,111*,-1,108*,13,u,89*
CC(C)C#Cc1ccc([C@H]2[C@H]3CN(S(=O)(=O)Cc4ccccc4)CCCCN3[C@H]2CO)cc1,x,-3,110*,0,106*,46,27,21
CC(C)CC#Cc1ccc2c(c1)O[C@H](CN(C)C(=O)c1ccccc1F)[C@H](C)CN([C@H](C)CO)S2(=O)=O,0,-71,105*,-2,105*,75,u,104*
COc1cccc(NC(=O)N(C)C[C@H]2Oc3ncc(C#Cc4ccc(F)cc4)cc3C(=O)N([C@H](C)CO)C[C@@H]2C)c1,-1,-36,80,-2,x,x,x,x
COc1ccc(-c2ccc3c(c2)[C@@H]2[C@@H](CCN2C(=O)C2CCC2)[C@H](CO)N3C)cc1,x,-17,x,11,x,x,x,x
C/C=C/c1ccc([C@H]2[C@@H](C#N)N(C(=O)NC3CCCC3)[C@H]2CO)cc1,x,-59,83,0,x,x,x,x
COc1cccc(-c2ccc([C@@H]3[C@@H](C#N)N(C(=O)Cc4ccncc4)[C@@H]3CO)cc2)c1,x,-46,75,-7,x,x,x,x
C[C@H](CO)N1C[C@H](C)[C@H](CN(C)S(C)(=O)=O)Oc2cc(C#Cc3ccc(F)cc3)ccc2S1(=O)=O,-3,-26,115*,8,103*,71,12,51*
CO[C@@H]1CN(C)C(=O)c2ccc(NC(=O)NC(C)C)cc2OC[C@H](C)N(Cc2cncnc2)C[C@H]1C,0,x,4,1,x,x,x,x
COc1ccc(C#Cc2ccc([C@@H]3[C@H]4CN(S(=O)(=O)c5ccccc5)CCCCN4[C@H]3CO)cc2)cc1,x,-59,46,0,x,x,x,x
C[C@@H]1CN([C@H](C)CO)C(=O)Cc2cc(NC(=O)Cc3cn(C)c4ccccc34)ccc2O[C@H]1CN(C)Cc1ccc(C(=O)Nc2ccccc2N)cc1,-1,-16,u,-1,91,37,5,15
CCCC#Cc1ccc2c(c1)O[C@H](CN(C)Cc1cncnc1)[C@@H](C)CN([C@H](C)CO)S2(=O)=O,0,-25,86,-3,x,x,x,x
Cc1ccc(S(=O)(=O)Nc2ccc3c(c2)C(=O)N([C@H](C)CO)C[C@@H](C)[C@H](CN(C)C(=O)Nc2ccc(F)cc2)OCCCC[C@@H](C)O3)cc1,0,-85*,98*,2,97*,72,-1,25*
COc1ccccc1NC(=O)N1CC[C@@H]2[C@H]1c1cc(C#Cc3ccc(F)cc3)ccc1N(C)[C@@H]2CO,x,-32,u,-1,99*,111*,2,12
C[C@@H]1CN([C@H](C)CO)C(=O)c2cc(C#CCN(C)C)cnc2O[C@H]1CN(C)Cc1ccc(-c2ccccc2)cc1,x,x,109*,0,111*,116*,u,104*
COc1ccc(S(=O)(=O)Nc2cccc3c2O[C@H](CN(C)Cc2ccc(C(=O)O)cc2)[C@H](C)CN([C@@H](C)CO)C3=O)cc1,0,23,u,0,78,0,-3,15
COc1ccccc1NC(=O)Nc1ccc2c(c1)OC[C@@H](C)N(Cc1ccccc1Cl)C[C@@H](C)[C@H](OC)CN(C)C2=O,0,-97*,127*,-2,104*,112*,1,14
CNC[C@@H]1Oc2ncc(C#Cc3cccc(OC)c3)cc2C(=O)N([C@H](C)CO)C[C@@H]1C,-1,-21,35,-2,x,x,x,x
Cc1ccc(S(=O)(=O)N(C)C[C@@H]2Oc3ccc(NS(C)(=O)=O)cc3C(=O)N([C@H](C)CO)C[C@H]2C)cc1,1,27,6,0,x,x,x,x
C[C@@H]1CCCCO[C@@H](CN(C)S(=O)(=O)c2ccc(Cl)cc2)[C@H](C)CN([C@H](C)CO)C(=O)c2cc(NS(=O)(=O)c3ccccc3)ccc2O1,x,-70,104,-1,x,x,x,x
SMILES,IDH1 mut inh,Pf Dd2 inh,T cruzi growth-1,KDM4C inh,T cruzi growth-2,T cruzi growth-3,3T3 cytotox,3T3 cytotox 2
COc1ccc2c3c(n(C)c2c1)[C@@H](CO)N(C(=O)Nc1ccccc1F)CC31CN(C(=O)c2ccccc2F)C1,x,-76,x,x,x,x,x,x
C[C@@H]1CN([C@H](C)CO)C(=O)c2cc(NC(=O)Nc3ccc(C(F)(F)F)cc3)ccc2O[C@@H](C)CCCCO[C@H]1CN(C)S(=O)(=O)c1ccc(F)cc1,x,-48,90,2,x,x,x,x
COc1cccc(S(=O)(=O)N2CCC3(CC2)CN(C(=O)Nc2ccc(F)cc2)[C@@H](CO)c2[nH]c4cc(OC)ccc4c23)c1,x,-75,x,1,x,x,x,x
C[C@H](CO)N1C[C@H](C)[C@H](CN(C)C(=O)Nc2ccc3c(c2)OCO3)Oc2cc(C#Cc3ccccc3)ccc2S1(=O)=O,0,-79,131*,0,108*,94,-18,19
COCC(=O)N1[C@H](CO)[C@@H](c2ccc(C3=CCCCC3)cc2)[C@@H]1C#N,x,20,u,-4,108*,2,7,7
COCC(=O)NC[C@@H]1[C@H](c2ccc(C3=CCCC3)cc2)[C@H](CO)N1C(C)=O,x,-8,116*,2,96*,1,3,-9
C[C@@H]1CCCCO[C@@H](CN(C)Cc2ccncc2)[C@H](C)CN([C@H](C)CO)C(=O)c2cc(NC(=O)Nc3cccc4ccccc34)ccc2O1,-3,-48,98*,0,108*,83,-14,22
CNC[C@@H]1OCCCC[C@H](C)Oc2ccc(NC(=O)CCC(F)(F)F)cc2C(=O)N([C@@H](C)CO)C[C@@H]1C,6,-12,98*,1,u,6,-31,19

# Screening data as filed in PubChem BioAssay.
